Drawing on PubChem BioAssay, this text covers outcome for 19 compounds.

SMILES strings stand for the structures. The source made the active and inactive calls.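 The calls were made as follows: active = duplicate-averaged activation above buffer control mean plus 5 SD of those controls; inactive = the rest.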

A short description of this experiment: nonspecific flux increase, KCNQ1-free cells – parental CHO cells, counter-screen for KCNQ1 potentiator project (AID 493006). The settings on record: parental CHO-K1 cells, FluxOR thallium flux, at 10 µM. The gist of the method:
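Assay system: parental CHO-K1 cells lacking KCNQ1, loaded with FluxOR thallium dye; timing: dye 90 min RT, compound 20 min RT; signal: kinetic thallium-flux fluorescence; repeats: duplicate wells per compound, percent values averaged; benchmarks: buffer and R-L3 controls; reagent: Potassium/thallium depolarization pulse; read-out: fluorescence change ratio scaled 0% buffer, 100% R-L3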
As for `N#Cc1ccccc1OCCN1C(=O)c2ccccc2C1=O`, the outcome was inactive. The entry for `CC1CCCCC1NC(=S)NC(=O)c1sc2ccccc2c1Cl` (centres undefined) is “inactive”. In the case of `CC(Oc1ccc2ccccc2c1)C(=O)NNC(=S)NC(=O)c1ccco1` (centres undefined), the result was inactive. Under `Cc1cc(C)cc(OCC(=O)NNC(=O)c2cc3ccccc3o2)c1` stands “inactive”; under `Cc1cc(NC(=O)CSCC(=O)OC(C)C(=O)N(C)Cc2ccccc2)no1` (centres undefined), “inactive”; under `CCn1c(CCNC(=O)c2ccc(Cl)cc2Cl)n[nH]c1=S`, “inactive”. Under `Cc1ccc(-n2ncc3c(=O)n(CC(=O)N4CCN(c5ccccc5F)CC4)cnc32)cc1C` stands “inactive”.

Take `O=C(CC1(O)C(=O)N(Cc2ccccc2)c2ccccc21)c1ccncc1` (centres undefined): the result was inactive.

As for `O=C(NC(=S)Nc1nc2c(s1)CCCC2)c1ccccc1`, the result was inactive. The entry for `COc1ccc(CCNC(=O)CCOc2cc(C)ccc2C)cc1OC` is “inactive”.

As to `NC(=Nc1ccc(Cl)cc1)c1ccccc1`, the result was inactive.

With `S=C(Nc1ccc(Cl)cc1)c1nc2ccccc2s1`, the outcome was inactive. Regarding `CCCOc1ccc(C(=O)NNC(=S)NC(=O)c2cc(-c3ccc(Cl)cc3)nc3ccccc23)cc1`, the result was inactive. Under `COc1ccc(-c2csc(N(CCCN(C)C)C(=O)c3ccccc3F)n2)cc1` stands “inactive”. Under `CCOC(=O)c1c(N)sc(C(C)=O)c1C` stands “inactive”; under `CCOC(=O)N1CCC(NC(=O)c2cc(C(=O)NCc3ccc(F)cc3)ccc2CO)CC1`, “inactive”. The entry for `COc1cc(OC)cc(C(=O)N2CC(=O)Nc3ccccc32)c1` is “inactive”; for `O=C(CSc1nnc(-c2ccccn2)n1-c1ccc(Cl)cc1)Nc1ccc2c(c1)OCO2` it is “inactive”; for `Oc1c(/C=N/c2ccccn2)sc2ccccc12` it is “inactive”.
